Results from article PMC8970626 (Biochemistry, 2022).
Values joined by “and” are separate entries in the source; they are usually repeats but may differ in a detail not shown here. Identical values can stand only once. Blank lines part the entries; values can stand above or below the molecule they belong to.

Columns and labels:
rat CYP24A1 = settings: cited from earlier work
human CYP24A1 (hCYP24A1) = biological target: T1, human CYP24A1 (hCYP24A1) (Homo sapiens, UniProt Q07973); experiment: Spectral ligand binding assay with hCYP24A1; settings: for spectral response on titration (type-I, high-spin transition): hCYP24A1 without hAdx
T1 sequence (Q07973 36-514): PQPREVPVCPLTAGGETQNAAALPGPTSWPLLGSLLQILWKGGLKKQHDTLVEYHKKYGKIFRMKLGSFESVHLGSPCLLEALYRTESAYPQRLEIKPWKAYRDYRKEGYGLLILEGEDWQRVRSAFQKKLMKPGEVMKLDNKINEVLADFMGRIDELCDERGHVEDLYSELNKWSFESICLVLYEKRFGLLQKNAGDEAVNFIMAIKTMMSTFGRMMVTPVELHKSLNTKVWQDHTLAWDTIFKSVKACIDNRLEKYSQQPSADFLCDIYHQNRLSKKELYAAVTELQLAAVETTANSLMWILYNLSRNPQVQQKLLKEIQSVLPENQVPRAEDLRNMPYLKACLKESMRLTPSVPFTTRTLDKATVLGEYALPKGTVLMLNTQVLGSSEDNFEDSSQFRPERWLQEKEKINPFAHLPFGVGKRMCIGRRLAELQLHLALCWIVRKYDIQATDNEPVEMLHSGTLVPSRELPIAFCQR

rat CYP24A1 (rCYP24A1) = biological target: T2, rat CYP24A1 (rCYP24A1) (Rattus norvegicus, UniProt Q09128); experiment: Spectral ligand binding assay with rCYP24A1; settings: rCYP24A1, no Adx
T2 sequence (Q09128 36-514): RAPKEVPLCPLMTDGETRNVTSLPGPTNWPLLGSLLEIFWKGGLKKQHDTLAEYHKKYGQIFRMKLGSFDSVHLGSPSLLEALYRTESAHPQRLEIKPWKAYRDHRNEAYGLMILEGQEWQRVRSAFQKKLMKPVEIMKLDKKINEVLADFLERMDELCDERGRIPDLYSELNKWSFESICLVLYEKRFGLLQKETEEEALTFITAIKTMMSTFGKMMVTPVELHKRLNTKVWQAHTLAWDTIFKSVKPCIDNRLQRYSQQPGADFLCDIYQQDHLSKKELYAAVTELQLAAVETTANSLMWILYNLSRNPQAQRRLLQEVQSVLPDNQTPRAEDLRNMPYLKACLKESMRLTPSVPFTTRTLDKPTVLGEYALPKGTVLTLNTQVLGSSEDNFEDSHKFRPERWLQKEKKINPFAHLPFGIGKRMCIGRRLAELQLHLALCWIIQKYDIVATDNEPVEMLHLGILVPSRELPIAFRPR
Outline: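 UV-visible difference-spectra titration at ambient temperature with enzyme at 1 μM in 10 mM potassium phosphate. Ligand added from DMSO stock, solvent ≤2%, with 8 min incubation per point before each wavelength scan. Where Adx was present, 10 μM hAdx (WT or L80V) was baselined in the cuvette before enzyme and ligand.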

hCYP24A1 = biological target: T3, hCYP24A1 (Homo sapiens, UniProt Q07973); experiment: Reconstituted hCYP24A1 functional assay; assay type: biochemical; settings: D72N_D76N hAdx double mutant; substrate 5 μM
T3 sequence (Q07973 36-514): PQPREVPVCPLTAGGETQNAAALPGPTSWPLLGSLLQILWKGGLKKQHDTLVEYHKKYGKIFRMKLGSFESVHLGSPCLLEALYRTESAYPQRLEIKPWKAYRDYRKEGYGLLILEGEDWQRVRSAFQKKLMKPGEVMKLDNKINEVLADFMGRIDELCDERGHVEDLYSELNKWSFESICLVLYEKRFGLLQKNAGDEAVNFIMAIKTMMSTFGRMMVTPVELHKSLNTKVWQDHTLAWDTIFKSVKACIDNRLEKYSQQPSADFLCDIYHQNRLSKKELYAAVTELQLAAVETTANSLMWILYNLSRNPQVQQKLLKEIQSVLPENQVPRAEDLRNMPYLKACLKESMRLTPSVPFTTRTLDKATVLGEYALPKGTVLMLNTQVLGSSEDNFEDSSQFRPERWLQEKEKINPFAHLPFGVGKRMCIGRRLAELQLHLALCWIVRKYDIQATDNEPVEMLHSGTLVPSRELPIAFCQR
T3 sequence (P10109 61-184 D132N/D136N partner): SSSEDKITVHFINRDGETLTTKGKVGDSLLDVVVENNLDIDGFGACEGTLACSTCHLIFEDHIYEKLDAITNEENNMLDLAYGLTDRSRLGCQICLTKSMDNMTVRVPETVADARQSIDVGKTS

[1] = biological target: T4, human cytochrome P450 24A1 (hCYP24A1), cleaved and separated from the hAdx_hCYP24A1 fusion (human, UniProt Q07973 36-514); experiment: cross-linking
T4 sequence (looked up): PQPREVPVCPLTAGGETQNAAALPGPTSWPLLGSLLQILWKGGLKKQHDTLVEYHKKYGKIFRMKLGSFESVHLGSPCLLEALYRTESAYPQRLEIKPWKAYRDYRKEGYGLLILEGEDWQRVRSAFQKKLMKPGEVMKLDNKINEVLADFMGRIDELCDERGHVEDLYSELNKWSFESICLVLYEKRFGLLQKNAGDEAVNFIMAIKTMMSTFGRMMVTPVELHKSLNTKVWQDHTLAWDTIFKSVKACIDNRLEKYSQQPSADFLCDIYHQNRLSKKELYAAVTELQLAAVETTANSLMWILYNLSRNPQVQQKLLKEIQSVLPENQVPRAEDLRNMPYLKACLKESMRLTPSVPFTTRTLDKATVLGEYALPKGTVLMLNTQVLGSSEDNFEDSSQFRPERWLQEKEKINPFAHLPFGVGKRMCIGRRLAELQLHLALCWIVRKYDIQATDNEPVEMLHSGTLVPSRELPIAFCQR

Molecule: C=C1/C(=C\C=C2/CCC[C@]3(C)[C@@H]([C@H](C)CCCC(C)C)CC[C@@H]23)C[C@@H](O)C[C@@H]1O [1α(OH)D]
- substrate quality for rat CYP24A1 (rat CYP24A1): poor substrate
- Kd (human CYP24A1 (hCYP24A1); +hAdx (WT, 10-fold, 10 μM)): 700 ± 50 nM
- ΔAmax (human CYP24A1 (hCYP24A1); +hAdx (WT, 10-fold, 10 μM)): 0.055 ± 0.004 AU
- Kd (human CYP24A1 (hCYP24A1); hCYP24A1 1 μM, no hAdx): 400 ± 100 nM
- ΔAmax (human CYP24A1 (hCYP24A1); hCYP24A1 1 μM, no hAdx): 0.04 ± 0.008 AU
- spectral response on titration (type-I, high-spin transition) (human CYP24A1 (hCYP24A1)): type-I response, albeit with a more noticeable increase in the high-spin transition

Molecule: C=C1/C(=C\C=C2/CCC[C@]3(C)[C@@H]([C@H](C)CCCC(C)(C)O)CC[C@@H]23)C[C@@H](O)C[C@@H]1O [1α,25(OH)2D]
- ΔAmax (rat CYP24A1 (rCYP24A1)): 0.05 ± 0.004 AU
- substrate remaining (hCYP24A1): approximately 60%
- ΔAmax (human CYP24A1 (hCYP24A1); 10-fold excess of D72N_D76N hAdx): 0.02 ± 0.002 AU
- ΔAmax (human CYP24A1 (hCYP24A1); 10-fold excess of L80I hAdx): 0.04 ± 0.003 AU
- ΔAmax (human CYP24A1 (hCYP24A1); 10-fold excess of L80Q hAdx): 0.02 ± 0.001 AU
- ΔAmax (human CYP24A1 (hCYP24A1); 10-fold excess of L80V hAdx): 0.04 ± 0.003 AU
- ΔAmax (human CYP24A1 (hCYP24A1); +hAdx (WT, 10-fold, 10 μM)): 0.03 ± 0.004 AU
- ΔAmax (human CYP24A1 (hCYP24A1); hCYP24A1 1 μM, no hAdx): 0.03 ± 0.004 AU and 0.03 ± 0.005 AU
- spectral response on titration (type-I, high-spin transition) (human CYP24A1 (hCYP24A1)): type-I transition of the Soret band

Molecule: C=C1CC[C@H](O)C/C1=C/C=C1\CCC[C@]2(C)[C@@H]([C@H](C)CCCC(C)(C)O)CC[C@@H]12 [25(OH)D]
- spectral response on titration (type-I, high-spin transition) (human CYP24A1 (hCYP24A1)): no measureable high-spin form is detected
- binding affinity relative to other substrates (human CYP24A1 (hCYP24A1); interaction could not be saturated): likely binds with a weaker affinity than the other substrates tested

B1: human adrenodoxin (hAdx), unfused, wild type (natural protein)
chain: SSSEDKITVHFINRDGETLTTKGKVGDSLLDVVVENNLDIDGFGACEGTLACSTCHLIFEDHIYEKLDAITDEENDMLDLAYGLTDRSRLGCQICLTKSMDNMTVRVPETVADARQSIDVGKTS
- binding result [1]: binds

Second part, the molecule after the results:

- Kd (human CYP24A1 (hCYP24A1); +hAdx (WT, 10-fold, 10 μM)): 4000 ± 40 nM
- ΔAmax (human CYP24A1 (hCYP24A1); +hAdx (WT, 10-fold, 10 μM)): 0.04 ± 0.003 AU
- spectral response on titration (type-I, high-spin transition) (human CYP24A1 (hCYP24A1)): only a minimal type-I response
Molecule: C=C1/C(=C/C=C2\CCC[C@@]3(C)C2CC[C@@H]3C(C)CCC(O)C(C)(C)O)C[C@@H](O)C[C@@H]1O (stereo partly drawn) [1α,24,25(OH)3D]

- binding result [1]: binds
B2: human adrenodoxin mutant L80I (natural protein)
chain: SSSEDKITVHFINRDGETLTTKGKVGDSLLDVVVENNLDIDGFGACEGTLACSTCHLIFEDHIYEKLDAITDEENDMLDIAYGLTDRSRLGCQICLTKSMDNMTVRVPETVADARQSIDVGKTS

- binding result [1]: binds
B3: human adrenodoxin mutant L80V (natural protein)
chain: SSSEDKITVHFINRDGETLTTKGKVGDSLLDVVVENNLDIDGFGACEGTLACSTCHLIFEDHIYEKLDAITDEENDMLDVAYGLTDRSRLGCQICLTKSMDNMTVRVPETVADARQSIDVGKTS

- binding result [1]: binds
B4: human adrenodoxin mutant L80Q (natural protein)
chain: SSSEDKITVHFINRDGETLTTKGKVGDSLLDVVVENNLDIDGFGACEGTLACSTCHLIFEDHIYEKLDAITDEENDMLDQAYGLTDRSRLGCQICLTKSMDNMTVRVPETVADARQSIDVGKTS
